Assay outcomes deposited in PubChem BioAssay by several laboratories.
Rows were chosen to be rich in hits. Some 2.9% of all compounds tested hit in one or more screens of this group.
UBC13 polyUb = UBC13 polyubiquitin chain formation inhibitors, primary screen, biochemical, TR-FRET, uHTS | AID 485273, 2010 | Ubiquitin-conjugating enzyme E2 N (Homo sapiens), P61088 | 330,000 tested, 0.47% active | inhibition, % at 20 µM; in the data active = inhibition above about 45%, passing the limit was not always enough
PfG6PD inh = PfG6PD enzyme inhibitors, primary screen, biochemical, fluorescence intensity, uHTS. inhibition, % at 20 µM. PfGluPho enzyme, NADPH resazurin-diaphorase fluorescence. AID 504690, 2011. 350,000 tested, 0.78% active. glucose-6-phosphate dehydrogenase-6-phosphogluconolactonase (Plasmodium falciparum 3D7);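 active = inhibition reaching at least a set limit at 20 µM in the primary screen, cut at about 59% in these data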;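 also: 0% = DMSO wells with substrate and 100% = DMSO wells lacking glucose-6-phosphate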
EBNA-1 inh = EBNA-1 DNA-binding inhibitors, primary screen, biochemical, fluorescence polarization; inhibition, % at 14.8 µM; 300,000 tested, 0.34% active; in the data active = inhibition above about 28%
ZTA DNA inh = ZTA (EBV) inhibition in EBNA-1 counter-screen; AID 2234; 320,000 tested, 0.15% active; ZTA-DNA binding, fluorescence polarization; inhibition, % at 11 µM; in the data active = inhibition above about 33%
PfM18AAP inh = PfM18AAP inhibitors, malaria aminopeptidase, primary screen, biochemical, QFRET, recombinant enzyme; inhibition, % at 7.35 µM; H-Glu-NHMec fluorogenic cleavage; M18 aspartyl aminopeptidase (Plasmodium falciparum 3D7); 290,000 tested, 1.2% active;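 active = inhibition above the campaign mean inhibition over all tested compounds plus 3 SD, cut at about 28% in these data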;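 also: 0% = plate median of test compound wells and 100% = 2 mM ZnCl2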
Apaf1 inhib = inhibitors of human Apaf-1 apoptosome, primary screen, biochemical, DEVD-Rh110 fluorescence, uHTS. reconstituted apoptosome caspase-3 activity. inhibition, % at 20 µM. 330,000 tested, 0.71% active. AID 489030, 2010; active = inhibition of at least 40% at 20 µM;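 also: plate controls were DMSO wells for no effect and DEVD-CHO caspase inhibitor wells for full effect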
Target sequence (O14727 whole entry, looked up): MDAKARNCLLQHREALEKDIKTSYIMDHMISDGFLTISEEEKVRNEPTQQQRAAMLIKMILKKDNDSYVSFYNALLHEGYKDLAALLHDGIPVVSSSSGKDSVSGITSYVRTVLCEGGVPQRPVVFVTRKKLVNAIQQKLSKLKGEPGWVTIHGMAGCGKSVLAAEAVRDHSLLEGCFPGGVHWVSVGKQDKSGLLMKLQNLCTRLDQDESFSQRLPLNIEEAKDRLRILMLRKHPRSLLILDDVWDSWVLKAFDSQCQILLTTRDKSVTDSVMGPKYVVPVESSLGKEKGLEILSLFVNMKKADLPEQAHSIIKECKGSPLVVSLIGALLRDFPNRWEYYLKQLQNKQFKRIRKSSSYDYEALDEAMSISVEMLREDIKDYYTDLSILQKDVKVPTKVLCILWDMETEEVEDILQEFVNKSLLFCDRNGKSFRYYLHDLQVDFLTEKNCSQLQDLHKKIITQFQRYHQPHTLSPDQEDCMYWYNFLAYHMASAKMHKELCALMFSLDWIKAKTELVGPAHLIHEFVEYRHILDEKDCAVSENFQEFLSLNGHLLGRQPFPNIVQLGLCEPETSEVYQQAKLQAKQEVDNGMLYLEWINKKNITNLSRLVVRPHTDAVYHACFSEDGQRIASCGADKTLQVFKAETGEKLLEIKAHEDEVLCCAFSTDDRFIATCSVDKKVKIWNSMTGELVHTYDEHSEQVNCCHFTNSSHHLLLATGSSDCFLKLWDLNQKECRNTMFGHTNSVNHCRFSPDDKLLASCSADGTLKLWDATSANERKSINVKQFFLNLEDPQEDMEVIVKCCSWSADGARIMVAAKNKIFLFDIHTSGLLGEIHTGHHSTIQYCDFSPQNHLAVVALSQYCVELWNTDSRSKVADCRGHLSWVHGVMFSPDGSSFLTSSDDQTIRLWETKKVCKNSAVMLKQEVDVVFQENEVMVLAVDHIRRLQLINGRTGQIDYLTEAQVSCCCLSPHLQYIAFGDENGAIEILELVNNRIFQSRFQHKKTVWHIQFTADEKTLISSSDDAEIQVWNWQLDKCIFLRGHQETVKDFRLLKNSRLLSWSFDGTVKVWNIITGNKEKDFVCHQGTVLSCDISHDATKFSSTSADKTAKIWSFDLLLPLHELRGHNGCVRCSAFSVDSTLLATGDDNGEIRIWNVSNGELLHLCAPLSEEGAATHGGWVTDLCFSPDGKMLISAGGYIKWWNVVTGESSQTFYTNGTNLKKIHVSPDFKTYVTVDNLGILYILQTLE
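System – cell-free apoptosome with Apaf-1, procaspase-3 and caspase-9 · Buffer or medium – pH 7.5 Hepes buffer with CHAPS, BSA, DTT · Also added – cytochrome c with DEVD-Rh110 · Times – 30 min compound preincubation, 50 min activation, room temperature · Technique – Rh110 fluorescence intensity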
An asterisk follows results filed as active; · = not tested or not shown; + = active, no number.

SMILES | UBC13 polyUb | PfG6PD inh | EBNA-1 inh | ZTA DNA inh | PfM18AAP inh | Apaf1 inhib
O=C1c2c([N+](=O)[O-])cc([N+](=O)[O-])cc2S(=O)N1Cc1ccccc1 (stereo unspecified) | -22 | 62* | -2 | 10 | 52* | 6
CCOC(=O)c1ccccc1NS(=O)(=O)c1ccc(C)cc1 | 7 | 11 | -17 | 11 | -4 | 14
Cn1c(SCC(=O)N/N=C/C=C\c2ccco2)nc2ccccc21 | -9 | 62* | -5 | -5 | 9 | -2
CCOc1cc(CNc2ccc(O)cc2)ccc1OCc1ccc(Cl)cc1Cl | -2 | 88* | -13 | 1 | 14 | 94*
Cc1c(C(=O)OCC(=O)N2CCN(c3ccccc3)CC2)oc2ccccc12 | -1 | 7 | · | · | · | 24
Cc1ccc(C(=O)Nc2nc3ccccc3c(=O)s2)cc1 | -2 | 27 | 1 | 2 | 31* | -10
COc1ccccc1NS(=O)(=O)c1cccc(C(=O)N2CCN(C/C=C/c3ccccc3)CC2)c1 | 24 | -10 | 2 | -2 | 6 | 46*
Oc1cccc(/C=N/NC(=S)Nc2cccnc2)c1O | · | 19 | -7 | 6 | 16 | ·
CC(=O)Nc1ccc(/C=N/N2CCCCC2)cc1 | 7 | -4 | 7 | -8 | -13 | 3
CCNC(=S)N/N=C(\C)c1ccc(N2CCOCC2)cc1 | -31 | 8 | -2 | -8 | 29* | -4
O=C(Nc1cccnc1)c1ccc(N2CCOCC2)c([N+](=O)[O-])c1 | -19 | 13 | · | · | 6 | 2
S=c1[nH]ncn1/N=C/c1ccc(Br)cc1 | 22 | 21 | 14 | 14 | 17 | 1
CC1(NC(=O)c2ccccc2)CCN(CCCc2ccccc2)C1=O (stereo unspecified) | 4 | 6 | · | 0 | · | -2
O=S(=O)(Nc1ccc(O)c2ccccc12)c1ccc(Br)cc1 | -23 | · | -8 | -3 | 15 | 57*
CC1C/C(=N\NC(=S)NCc2ccccc2)CC(C)(C)C1 (stereo unspecified) | 1 | -7 | 6 | -13 | 11 | 30
CCN(CC)c1ccc(NC(=O)c2ccc(NC(=O)C3CCCO3)cc2)c(C)c1 (stereo unspecified) | · | 0 | -1 | 6 | 31* | ·
COc1ccc(-c2csc(NC(=O)c3cc(=O)c4ccccc4o3)n2)cc1OC | -11 | 67* | -6 | -11 | -2 | -25
CC1(C(=O)O)CCC(C(=O)N2CCCCC2)C1(C)C (stereo unspecified) | 13 | -15 | 7 | -2 | 5 | -8
Cc1cc(C)cc(N2C(=O)C=CC2=O)c1 | · | 86* | · | · | · | ·
NNc1nc2c(F)cccc2s1 | -2 | 12 | 5 | -15 | 30* | 1
COc1ccc2sc(-c3ccccc3OC)c(-c3ccc(OC)c(F)c3)c2c1 | 11 | 6 | · | 2 | · | -7
O=C(COC(=O)CCC(=O)N1CCOCC1)Nc1ccc(Br)cc1Br | 7 | -6 | · | · | · | 1
CCOc1cc(CNc2ccc(N(C)C)cc2)cc(Br)c1OCC(=O)NC(C)(C)C | -8 | 59 | + | + | 21 | 44*
COc1ccc(CNC(=O)C2CCN(S(=O)(=O)c3ccc4c(c3)N(C(C)=O)CCO4)CC2)cc1 | 1 | 0 | -6 | 13 | 2 | -4
CCCOc1ccc(-c2c(C(=O)N/N=C/C3CCCCC3)nnn2-c2nonc2N)cc1 | -6 | -9 | -1 | 7 | -4 | 9
COc1ccc(-c2nn(-c3ccccc3)cc2C(=O)NC(=S)Nc2cc(Cl)ccc2Cl)cc1 | 0 | -6 | 9 | 15 | 3 | -16
Nc1c(C(=O)c2ccccc2)sc2snc(SCC(=O)c3ccccc3)c12 | -6 | 26 | -6 | -7 | 31* | 6
COc1cc2ccccc2cc1C(=O)Nc1sc2c(c1C(N)=O)CCN(C(C)C)C2 | 31 | · | -3 | -23 | 18 | 51*
O=C(NNc1nc2c(F)cccc2s1)c1ccc(F)cc1 | 2 | 2 | -4 | -2 | 30* | 4
